Consider one compound from ChEMBL document CHEMBL4680142, “Thiazolidine-2,4-dione-based irreversible allosteric IKK-β kinase inhibitors: Optimization into in vivo active anti-inflammatory agents” (Eur J Med Chem, 2020).

For assay [1], the system named is RAW264.7. As to the kind of experiment: Antiinflammatory activity against mouse RAW264.7 cells assessed as reduction in LPS-induced PGE2 production at 0.1 uM incubated for 1 hr followed by LPS stimulation and measured after 24 hrs by ELISA. Format: functional, cell-based. The note with it: time 25.0 hrs. The gist of the method: (§1)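 RAW 264.7 cells (DMEM, 10% FBS, 37 °C, 5% CO2) plated at 2×10^5 cells/mL and left overnight. Compounds (0.1, 1, 10 µM) or NS-398 given for 1 h, then LPS 10 ng/mL for 24 h. Culture medium assayed by ELISA: competitive colorimetric for PGE2/TNF-α, mouse DuoSet for TNF-α/IL-6. IC50 is the concentration lowering the mediator to 50%.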
For orientation: In an ELISA, binding on a coated surface is turned into a signal by an enzyme label.

The test system of assay [2] is RAW264.7. The assay is described as follows: Antiinflammatory activity against mouse RAW264.7 cells assessed as reduction in LPS-induced TNF-alpha level at 0.1 to 1 uM incubated for 1 hr followed by LPS stimulation and measured after 24 hrs by ELISA. Format: functional, cell-based. The note with it: dose 0.1-1 µM, time 25.0 hrs. The gist of the method:
as §1

Activity calls are given as the source filed them. No cut-off for these calls is given here.

As to `CN1CCN(CCCOc2ccc(N3C(=O)S/C(=C\c4ccc(Oc5ccc(C#N)cc5)cc4)C3=O)cc2)CC1`, in the assay on RAW264.7 [1], the outcome was Active. For the same compound, the inhibition entry in the assay with RAW264.7 [2] is “inactive”.
